Data set [1] has as its system Hathewaya histolytica. The data set can be described thus: In vitro antibacterial activity against Clostridium histolyticum 503-86. Format: functional.
Data set [2] deals with Enterobacter cloacae. The data set can be described thus: In vitro antibacterial activity against Enterobacter cloacae P99 (constitutive beta-lactamase producer). Format: functional.
The target in data set [3] is T1, Penicillin-binding protein 1 (Staphylococcus aureus (strain COL)) (UniProt F4NA86).
T1 sequence (whole entry): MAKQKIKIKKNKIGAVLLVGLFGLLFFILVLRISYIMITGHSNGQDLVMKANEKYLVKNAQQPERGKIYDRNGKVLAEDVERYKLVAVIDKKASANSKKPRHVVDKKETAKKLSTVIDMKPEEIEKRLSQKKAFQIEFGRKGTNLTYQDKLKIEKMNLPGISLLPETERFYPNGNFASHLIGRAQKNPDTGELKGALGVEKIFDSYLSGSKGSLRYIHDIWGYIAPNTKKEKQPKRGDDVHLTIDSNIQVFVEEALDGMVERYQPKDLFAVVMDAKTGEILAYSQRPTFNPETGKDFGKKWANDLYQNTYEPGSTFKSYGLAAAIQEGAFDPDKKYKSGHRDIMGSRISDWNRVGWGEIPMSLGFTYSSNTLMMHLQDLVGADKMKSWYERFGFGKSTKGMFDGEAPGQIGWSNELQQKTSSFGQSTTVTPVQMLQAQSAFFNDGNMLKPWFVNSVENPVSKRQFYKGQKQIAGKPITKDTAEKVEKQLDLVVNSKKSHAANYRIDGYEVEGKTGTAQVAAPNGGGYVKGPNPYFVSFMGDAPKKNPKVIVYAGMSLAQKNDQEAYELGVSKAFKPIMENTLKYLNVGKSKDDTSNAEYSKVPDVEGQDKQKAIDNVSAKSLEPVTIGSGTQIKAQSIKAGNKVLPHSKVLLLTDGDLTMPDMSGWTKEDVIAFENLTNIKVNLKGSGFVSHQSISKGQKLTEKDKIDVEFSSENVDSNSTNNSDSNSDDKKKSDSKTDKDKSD
The data set can be described thus: Concentration inhibiting [14C]- Penicillin G binding to Staphylococcus aureus ATCC 29213 Penicillin binding protein 1, 87 kDa.

The target in data set [4] is T2, Penicillin-binding protein 2b (Staphylococcus aureus) (UniProt Q9XDB3).
T2 sequence (whole entry): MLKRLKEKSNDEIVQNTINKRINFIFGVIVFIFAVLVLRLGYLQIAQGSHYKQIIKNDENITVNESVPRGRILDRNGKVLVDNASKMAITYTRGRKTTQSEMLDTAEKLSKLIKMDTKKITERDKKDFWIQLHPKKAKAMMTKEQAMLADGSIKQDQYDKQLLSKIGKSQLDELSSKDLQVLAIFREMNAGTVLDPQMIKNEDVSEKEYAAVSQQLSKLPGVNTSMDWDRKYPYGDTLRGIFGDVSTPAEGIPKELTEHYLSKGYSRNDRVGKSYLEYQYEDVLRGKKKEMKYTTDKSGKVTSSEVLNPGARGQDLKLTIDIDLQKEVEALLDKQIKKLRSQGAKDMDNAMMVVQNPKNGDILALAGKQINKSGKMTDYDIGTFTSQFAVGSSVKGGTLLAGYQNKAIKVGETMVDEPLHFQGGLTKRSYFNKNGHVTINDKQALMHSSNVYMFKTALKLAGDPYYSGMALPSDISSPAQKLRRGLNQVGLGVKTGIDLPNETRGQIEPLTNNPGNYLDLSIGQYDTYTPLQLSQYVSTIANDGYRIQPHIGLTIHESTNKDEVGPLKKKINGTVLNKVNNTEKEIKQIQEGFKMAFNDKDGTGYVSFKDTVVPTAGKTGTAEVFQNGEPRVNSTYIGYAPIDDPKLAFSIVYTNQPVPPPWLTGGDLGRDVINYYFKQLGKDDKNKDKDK
The data set can be described thus: Concentration inhibiting [14C]- Penicillin G binding to Staphylococcus aureus ATCC 29213 Penicillin binding protein 3, 75 kDa.

Data set [5] deals with Escherichia coli. The data set can be described thus: Minimum inhibitory concentration inhibiting [14C]- Penicillin G binding to Escherichia coli UB1005 PBPs.
Another data set deals with Proteus vulgaris. The data set can be described thus: In vitro antibacterial activity against Proteus vulgaris ATCC 6380 (constitutive beta-lactamase producer). Format: functional. An outline of the steps:
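Proteus MICs were determined by agar dilution on Mueller-Hinton agar containing 3% agar. Plates were replicator-inoculated with 100-fold-diluted overnight broth cultures.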

Data set [6] relates to Staphylococcus aureus. The data set can be described thus: (§1) In vitro antibacterial activity against Staphylococcus aureus 753 (constitutive beta-lactamase producer). Type of data set: functional. An outline of the steps: (§2)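 MIC was determined by agar dilution on Mueller-Hinton agar. Serial 2-fold aqueous dilutions were diluted 10-fold in agar to give final concentrations of 128 to 0.0156 μg/mL. Plates were inoculated by Steers replicator with overnight broth cultures diluted 100-fold.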

The next data set concerns Serratia marcescens. The data set can be described thus: In vitro antibacterial activity against Serratia marcescens SM (constitutive beta-lactamase producer). Format: functional. An outline of the steps: as §2
The nature of data set [7]: Stability in pH 7.4 phosphate buffer at 37 degree C. Type of data set: physicochemical. In short, it runs like this: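 Compounds were held in pH 7.4 phosphate buffer at 37 °C and monitored by reverse-phase HPLC on a PRP-1 column with UV detection at 275–286 nm. The mobile phase was 0.01 M tetradecyltrimethylammonium bromide in pH 8.2 phosphate/acetonitrile. Product-peak decline was followed to at least 50%, and half-life was taken from semilogarithmic plots.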

In data set [8] the test system is Hathewaya histolytica. The data set can be described thus: In vitro antibacterial activity against clostridium histolyticum 503-86. Format: functional. An outline of the steps: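 Anaerobic MIC, run in microtiter plates in Schaedler's broth supplemented with coenzyme I and hemin. Incubated in an oxygen-free hydrogen–carbon dioxide atmosphere.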
For data set [9], the system named is Escherichia coli. The data set can be described thus: In vitro antibacterial activity against Escherichia coli 25922. Format: functional. In short, it runs like this: as §2
Data set [10] concerns Enterobacter cloacae. The data set can be described thus: In vitro antibacterial activity against enterobacter cloacae P99 (constitutive beta-lactamase producer). Format: functional. In short, it runs like this: as §2
A further data set deals with Pseudomonas aeruginosa. The data set can be described thus: In vitro antibacterial activity against Ps. aeruginosa 18SH (constitutive beta-lactamase producer). Type of data set: functional. An outline of the steps:
as §2

The test system of data set [11] is Staphylococcus aureus. The data set can be described thus: Minimum inhibitory concentration to the Penicillin G binding to Staphylococcus aureus ATCC 29213 PBPs.
Data set [12] addresses T1, Penicillin-binding protein 1 (Staphylococcus aureus (strain COL)). The data set can be described thus: Concentration inhibiting [14C]- Penicillin G binding to Staphylococcus aureus ATCC 29213 Penicillin binding protein 1 87 kDa.
The target of data set [13] is Penicillin-binding protein 2 (Staphylococcus aureus) (UniProt Q53729). The data set can be described thus: Concentration inhibiting [14C]- Penicillin G binding to Staphylococcus aureus ATCC 29213 Penicillin binding protein 2, 80 kDa.
Data set [14] deals with Escherichia coli. The data set can be described thus: Minimum inhibitory concentration inhibiting [14C]- Penicillin G binding to Escherichia coli UB1005 PBPs.
Data set [15] relates to Staphylococcus aureus. The data set is described as §1. Format: functional. In short, it runs like this:
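MIC by agar dilution on Mueller-Hinton agar. Compounds were serially 2-fold diluted in water, final 128 to 0.0156 μg/mL in agar. Inoculum: overnight broth culture diluted 100-fold, applied with a Steers replicator.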
The source holds these as a separate data set.

Data set [16] has as its system Escherichia coli. The data set can be described thus: Effect on replication DNA biosynthesis in Escherichia coli H560 (permeabilised cells). Type of data set: functional, organism-based. An outline of the steps: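 Toluene-permeabilized E. coli H560 cells were used. Replicative DNA synthesis was measured as ATP-dependent [3H]thymidine incorporation into trichloroacetic acid-insoluble material. IC50 is the concentration giving 50% inhibition.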

The subject of data set [17] is Escherichia coli. The data set can be described thus: In vitro antibacterial activity against Escherichia coli UB1005 (nalidixic acid-resistant strain). Type of data set: functional. An outline of the steps:
as §2

The test system of data set [18] is Staphylococcus aureus. The data set can be described thus: Minimum inhibitory concentration to the Penicillin G binding to Staphylococcus aureus ATCC 29213 Penicillin binding protein.
In data set [19] the target is T2, Penicillin-binding protein 2b (Staphylococcus aureus). The data set can be described thus: Concentration inhibiting [14C]- Penicillin G binding to Staphylococcus aureus ATCC 29213 Penicillin binding protein 3, 85 kDa.

`C[C@@H](O)[C@H]1C(=O)N2C(C(=O)[O-])=C(CO)S[C@H]12.[Na+]`: the MIC was less than 0.125 µg/mL against Hathewaya histolytica [1]; 8 µg/mL with Enterobacter cloacae [2]; 4 µg/mL in the data set on Escherichia coli [5]; 8 µg/mL against Proteus vulgaris; 1 µg/mL in the data set on Staphylococcus aureus [6]; 8 µg/mL against Serratia marcescens. The concentration for an effect of 90% (IC90) (commonly the concentration needed for an effect of 90%) worked out at 30 µg/mL in [3] and 10 µg/mL in data set [4].
On to `C[C@@H](O)[C@H]1C(=O)N2C(C(=O)[O-])=C(COC(=O)c3cn(CCF)c4c(F)c(N5CCN(C)CC5)c(F)cc4c3=O)S[C@H]12.[Na+]`, for which, in data set [7], the half-life (in general, the time needed for the level to fall by half in the phase considered) was 52 h. Further, the MIC in the data set with Hathewaya histolytica [8] is less than 0.125 µg/mL; with Escherichia coli [9] it was 0.25 µg/mL; in the data set with Enterobacter cloacae [10] it was 0.5 µg/mL; with Pseudomonas aeruginosa, 4 µg/mL; against Staphylococcus aureus [11], 0.125 µg/mL; in the data set with Escherichia coli [14] it was 2 µg/mL. Besides, the MIC against Staphylococcus aureus [15] and against Escherichia coli [17] was 2 µg/mL in each case. The 90% effect concentration (IC90) in data set [12], in data set [13] and in [4] was 0.5 µg/mL in each case. Moreover, the IC50 (usually the midpoint of a concentration-inhibition curve) in the data set with Escherichia coli [16] was 4.7 µg/mL.
On to `C[C@@H](O)[C@H]1C(=O)N2C(C(=O)[O-])=C(COC(=O)N3CCN(c4cc5c(cc4F)c(=O)c(C(=O)O)cn5C4CC4)CC3)S[C@H]12.[Na+]`, for which the MIC against Hathewaya histolytica [8] is 0.25 µg/mL; against Escherichia coli [9], 0.06 µg/mL; against Enterobacter cloacae [10], 0.0625 µg/mL; in the data set on Staphylococcus aureus [18], 0.25 µg/mL; in the data set with Staphylococcus aureus [15] it was 4 µg/mL; against Escherichia coli [17] it was 4 µg/mL. Moreover, the 90% effect concentration (IC90) in [3], in data set [13] and in data set [19] was 2 µg/mL each time. Also, the IC50 with Escherichia coli [16] amounted to 3 µg/mL.

Values taken from ChEMBL document CHEMBL1126202, “Dual-action penems and carbapenems” (J Med Chem, 1992).
